The test concerns the target 20S proteasome (Homo sapiens, UniProt P28072+P28074+Q99436). The test can be described thus: Proteasome-Glo luminescent assay in MCF-7 cells. It is filed as cell-based. The following applies: MCF7, read-out: % Inhibition of 20S Proteasome / 20 μg/mL. In short, it runs like this: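 MCF-7 cells grown at 37°C, 5% CO2 in RPMI 1640 with 10% FBS, penicillin and streptomycin. Log-phase cells trypsinized, washed extensively, seeded at 7,500/well, incubated overnight. Test compound added in DMSO (final 0.2%), 2 h at 37°C. Luminescent read-out of proteasome chymotrypsin-like, trypsin-like or caspase-like activity. % inhibition versus solvent control. Bortezomib (5, 25 nM) was the positive control.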

Turning to `COC(=O)c1cccc(O)c1C(=O)c1c(O)cc(C)cc1O` [compound 1, moniliphenone], the inhibition at 20 µg/mL was 1%. With `COC(=O)[C@]12Oc3c(c(O)cc4c3[C@@H]3C=C[C@]5(C4)C(=C(O)c4c(O)cc(C)cc4[C@@H]5OC(C)=O)C3=O)C(=O)[C@]1(O)C(=O)C=C[C@@H]2O` [compound 2, acremoxanthone D] the figure was 58%.

For the origin of these results see paper PMC3267898 (The Journal of antibiotics, 2011).
